# Test results published in PMC11203390 (Molecular Therapy. Nucleic Acids, 2024).
# Key:
# siRNA = assay: Electrophoretic mobility shift assay; assay type: binding; conditions: pH 7
# Outline: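 Negative-control siRNA mixed with peptide at 1:20–1:100 siRNA:peptide molar ratios in RNase-free water, then incubated 1 h at 4, 25, 37 or 50 °C to encapsulate. For competition, DSS, 8 M urea stock or 20% NaCl stock was added before or after encapsulation. Complexes were run in dye-free glycerol loading buffer (5% final) on 4% agarose gels stained with ethidium bromide.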
# Integrin α2 (ITGA2) = Integrin α2 (ITGA2) (Homo sapiens, UniProt P17301); assay: Direct ELISA on HE25-coated plates, ITGA2; assay type: binding; conditions: negative control receptor
# SARS-CoV-2 spike RBD = SARS-CoV-2 spike RBD (Severe acute respiratory syndrome coronavirus 2, UniProt P0DTC2)
# Chain of Integrin α2 (ITGA2) (P17301 30-1132 limits assumed): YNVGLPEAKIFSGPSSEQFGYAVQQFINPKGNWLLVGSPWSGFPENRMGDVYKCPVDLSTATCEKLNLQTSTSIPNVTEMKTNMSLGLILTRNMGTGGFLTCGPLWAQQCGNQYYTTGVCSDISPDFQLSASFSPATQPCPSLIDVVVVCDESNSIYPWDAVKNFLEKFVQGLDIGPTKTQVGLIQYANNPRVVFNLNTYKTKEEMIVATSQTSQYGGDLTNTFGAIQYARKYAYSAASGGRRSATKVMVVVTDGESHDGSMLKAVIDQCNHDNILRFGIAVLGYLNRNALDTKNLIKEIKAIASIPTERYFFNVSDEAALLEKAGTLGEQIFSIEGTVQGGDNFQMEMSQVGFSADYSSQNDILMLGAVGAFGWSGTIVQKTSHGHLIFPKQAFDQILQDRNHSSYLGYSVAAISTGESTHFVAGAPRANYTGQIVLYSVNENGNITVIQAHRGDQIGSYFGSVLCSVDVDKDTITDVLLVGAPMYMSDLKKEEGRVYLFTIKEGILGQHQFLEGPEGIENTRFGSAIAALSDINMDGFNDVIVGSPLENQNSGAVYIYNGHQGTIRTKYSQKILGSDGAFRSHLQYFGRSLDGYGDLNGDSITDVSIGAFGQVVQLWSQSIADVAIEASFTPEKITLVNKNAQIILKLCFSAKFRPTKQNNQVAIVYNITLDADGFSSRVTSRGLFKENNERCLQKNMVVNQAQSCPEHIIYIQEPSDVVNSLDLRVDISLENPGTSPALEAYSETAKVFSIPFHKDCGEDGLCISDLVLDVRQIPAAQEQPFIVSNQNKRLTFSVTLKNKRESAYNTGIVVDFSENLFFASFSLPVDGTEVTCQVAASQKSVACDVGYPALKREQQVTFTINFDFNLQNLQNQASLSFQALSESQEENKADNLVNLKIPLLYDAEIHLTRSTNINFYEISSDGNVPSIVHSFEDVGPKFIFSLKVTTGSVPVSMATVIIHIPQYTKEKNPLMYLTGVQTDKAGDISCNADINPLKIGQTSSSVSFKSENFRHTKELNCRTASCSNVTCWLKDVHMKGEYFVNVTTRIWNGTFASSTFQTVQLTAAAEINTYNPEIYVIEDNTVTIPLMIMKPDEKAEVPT
substance,measurement,setting,value
stearyl-HEHHEHHEHEHGFLGRVRVLRGDKW-amide [HE25],effect of DSS on binding and preformed complex,"siRNA; EMSA competition, 20 mg/mL DSS before or after encapsulation, 50°C, molar ratio 1:100",interfere with the binding and disassemble the preformed complex
same,effect of urea on binding and preformed complex,"siRNA; EMSA competition, 1.6 M urea before or after encapsulation, 50°C, molar ratio 1:100",hindered initial binding but did not affect the ones formed
same,effect of NaCl on binding and disassembly,"siRNA; EMSA competition, 4% NaCl before or after encapsulation, 50°C, molar ratio 1:100",no notable effect on either binding or disassembly
same,effect of urea on binding,"siRNA; EMSA competition, urea, 4°C, molar ratio 1:100",not observed before encapsulation
same,encapsulation efficiency at 50°C,"siRNA; EMSA, 50°C",significantly increases
same,binding of ITGA2 to HE25,Integrin α2 (ITGA2),did not efficiently bind
same,binding of spike RBD to HE25-coated plates,SARS-CoV-2 spike RBD,recognized
